Measured values taken from ChEMBL document CHEMBL1255523, “Optimization of N-benzyl-benzoxazol-2-ones as receptor antagonists of macrophage migration inhibitory factor (MIF)” (Bioorg Med Chem Lett, 2010).
Active and inactive are the calls of the source. The rule behind the calls is not given here.

Key:
[1] = molecular target: T1, Macrophage migration inhibitory factor (Homo sapiens) (UniProt P14174); test: Inhibition of human recombinant MIF tautomerase at 30 uM by mass spectrometry analysis
T1 sequence (whole entry): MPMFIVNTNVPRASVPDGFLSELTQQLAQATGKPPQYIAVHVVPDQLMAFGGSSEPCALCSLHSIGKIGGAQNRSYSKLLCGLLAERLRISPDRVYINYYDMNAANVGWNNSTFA

[2] = molecular target: T2, MIF/CD74 (Macrophage migration inhibitory factor and HLA-DR antigens-associated invariant chain) (Homo sapiens) (UniProt P14174+P04233); test: Inhibition of human recombinant biotinylated MIF/CD74 interaction at 30 uM by mass spectrometry analysis; type: protein assay
[3] = molecular target: T1, Macrophage migration inhibitory factor (Homo sapiens); test: Inhibition of human recombinant MIF tautomerase at up to 0.1 uM
[4] = molecular target: T2, MIF/CD74 (Macrophage migration inhibitory factor and HLA-DR antigens-associated invariant chain) (Homo sapiens); test: Inhibition of human recombinant biotinylated MIF/CD74 interaction at up to 10 uM after 30 mins; type: protein assay
Outline: (§1)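 Bound MIF was detected with streptavidin-alkaline phosphatase and p-nitrophenylphosphate substrate. Compounds were tested over 500- to 5000-fold concentration ranges.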

[5] = molecular target: T3, MIF/CD74 (Macrophage migration inhibitory factor and HLA-DR antigens-associated invariant chain) (Homo sapiens, UniProt P04233+P14174); test: (§2) Inhibition of human recombinant biotinylated MIF/CD74 interaction after 30 mins; type: protein assay; outline: as §1
T3 sequence (P14174 whole entry): T1 sequence (whole entry)
T3 sequence (P04233 whole entry): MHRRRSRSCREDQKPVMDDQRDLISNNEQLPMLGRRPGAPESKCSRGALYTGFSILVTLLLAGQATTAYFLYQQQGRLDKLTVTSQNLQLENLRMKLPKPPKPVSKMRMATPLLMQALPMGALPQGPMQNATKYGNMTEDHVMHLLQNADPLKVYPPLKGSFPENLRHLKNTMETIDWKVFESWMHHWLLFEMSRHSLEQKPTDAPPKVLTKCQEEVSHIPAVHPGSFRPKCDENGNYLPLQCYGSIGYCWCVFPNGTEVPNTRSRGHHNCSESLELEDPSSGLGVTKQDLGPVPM

[6] = molecular target: T4, Macrophage migration inhibitory factor (Homo sapiens, UniProt P14174); test: Inhibition of human recombinant MIF tautomerase
T4 sequence (P14174 whole entry): T1 sequence (whole entry)

[7] = molecular target: T1, Macrophage migration inhibitory factor (Homo sapiens); test: Inhibition of MIF-dependent ERK1/2 phosphorylation in rheumatoid arthritis patient synovial fibroblasts assessed as phosphorylated ERK1/2 level at 300 nM after 30 mins
[8] = molecular target: T1, Macrophage migration inhibitory factor (Homo sapiens); test: Inhibition of MIF-dependent ERK1/2 phosphorylation in rheumatoid arthritis patient synovial fibroblasts assessed as total ERK1/2 level at 300 nM after 30 mins
[9] = molecular target: T5, MIF/CD74 (Macrophage migration inhibitory factor and HLA-DR antigens-associated invariant chain) (Homo sapiens, UniProt P14174+P04233); test: as §2; type: protein assay; outline: as §1
T5 sequence (P14174 whole entry): T1 sequence (whole entry)
T5 sequence (P04233 whole entry): T3 sequence (P04233 whole entry)

Row | SMILES | inhibition [3] | inhibition [4] | also measured
1 | Ic1cc(-c2ccccc2)ncn1 |  |  | inhibition [1]: 90%; inhibition [2]: 50%
2 | O=c1oc2ccc(O)cc2n1Cc1cccc(O)c1 | 25% | 36% | 
3 | COc1ccc2oc(=O)n(Cc3cccc(O)c3)c2c1 | 10% |  | IC50 [5]: 0.08 µM
4 | COc1cccc(Cn2c(=O)oc3cc(F)ccc32)c1 | 35% | 15% | 
5 | Cc1ccc2c(c1)oc(=O)n2Cc1cccc(O)c1 |  | 10% | IC50 ([6]; read-out: IC50): 0.0075 µM
6 | Cc1ccc2oc(=O)n(Cc3cccc(F)c3)c2c1 |  |  | IC50 [6]: Not Active
7 | O=c1oc2cc(O)ccc2n1Cc1ccccc1 | 28% | 22% | 
8 | COc1cccc(Cn2c(=O)oc3ccc(CO)cc32)c1 | 44% | 27% | 
9 | O=c1oc2ccccc2n1Cc1ccccc1 |  | 18% | IC50 ([6]; read-out: IC50): 21 µM
10 | COc1ccc(Cn2c(=O)oc3ccc(C)cc32)cc1 |  |  | IC50 [6]: Not Active
11 | Cc1ccc2oc(=O)n(Cc3ccc(O)cc3)c2c1 |  |  | IC50 [6]: Not Active
12 | Cc1cc2oc(=O)n(Cc3cccc(O)c3)c2cc1C | 33% | 32% | 
13 | CCOc1ccccc1Cn1c(=O)oc2ccc(C)cc21 | 21% | 45% | 
14 | O=c1oc2ccc(F)cc2n1Cc1cccc(O)c1 | 32% | 18% | 
15 | COc1ccccc1Cn1c(=O)oc2ccc(O)cc21 |  | 27% | IC50 ([6]; read-out: IC50): 30 µM
16 | CCc1ccc2oc(=O)n(Cc3cccc(O)c3)c2c1 |  | 19% | IC50 ([6]; read-out: IC50): 2.5 µM
17 | O=c1oc2cc(F)ccc2n1Cc1cccc(O)c1 |  |  | IC50 [9]: Not Active; IC50 [6]: Not Active
18 | COc1cccc(Cn2c(=O)oc3ccc(F)cc32)c1 |  |  | IC50 [6]: Not Active
19 | Cc1ccc2c(c1)oc(=O)n2Cc1ccccc1 |  | 25% | 
20 | O=c1oc2ccc(CO)cc2n1Cc1cccc(O)c1 |  |  | IC50 [5]: 30 µM; IC50 [6]: Not Active
21 | COc1cccc(Cn2c(=O)oc3ccc(O)cc32)c1OC |  |  | IC50 [5]: 300 µM; IC50 ([6]; read-out: IC50): 2.1 µM
22 | O=c1oc2ccc(O)cc2n1Cc1ccccc1 |  |  | IC50 [6]: Not Active

Further lines, with some results ahead:

Row | inhibition [3] | inhibition [4] | SMILES | also measured
23 | 32% |  | COc1cccc(Cn2c(=O)oc3ccc(C)cc32)c1OC | IC50 [5]: 7 µM
24 | 25% |  | COc1cccc(Cn2c(=O)oc3cc(C)c(C)cc32)c1 | IC50 [5]: 0.115 µM
25 | 12% | 22% | COc1cc(O)cc(Cn2c(=O)oc3ccc(C)cc32)c1 | 
26 | 20% | 30% | CCOc1cccc(Cn2c(=O)oc3ccc(C)cc32)c1 | 
27 |  | 42% | COc1cccc(Cn2c(=O)oc3ccc(C)cc32)c1 | 
28 | 31% | 27% | Cc1ccc2oc(=O)n(Cc3cccc(N)c3)c2c1 | 
29 | 13% | 15% | CCc1ccc2oc(=O)n(Cc3cccc(OC)c3)c2c1 | 
30 | 30% | 35% | CCOc1cc(O)cc(Cn2c(=O)oc3ccc(C)cc32)c1 | 
31 |  | 40% | Cc1ccc2oc(=O)n(Cc3cccc(O)c3)c2c1 | inhibition [7]: Active; inhibition [8]: Active; inhibition [1]: 50%; inhibition [2]: 50%
32 | 41% |  | COc1cccc(Cn2c(=O)oc3ccc(OC)cc32)c1 | IC50 [5]: 200 µM
33 | 16% | 24% | COc1cccc(Cn2c(=O)oc3cc(C)ccc32)c1 | 
34 | 17% | 11% | COc1cc(Cn2c(=O)oc3ccc(C)cc32)cc(OC)c1 | 
